According to article PMC10013843 (Molecular psychiatry, 2022):

Experiments:
[1] = tested on: NMDA receptors; test: [^3H]MK-801 competition binding, rat brain membranes
[2] = target: kappa-opioid receptors, KOR (Rattus norvegicus, UniProt P34975); test: [^3H]U69,593 competition binding, rat brain membranes
[3] = target: MOR (OPRM1) (Homo sapiens, UniProt P35372); test: cAMP BRET; assay type: cell-based; conditions: HEK-293 cells, up to a concentration of 1 mM
How it was run: (§1)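 HEK-293 cells (DMEM, 10% FBS, 37°C/5% CO2) were PEI-transfected with 5 μg untagged MOR, KOR or DOR plus 5 μg CAMYEL cAMP biosensor and used 48 h later. Cells were suspended in DPBS with 100 μM metabisulfite and 5.5 mM glucose and kept 45 min in the dark. Forskolin (10 μM) was added for 5 min, then coelenterazine H (5 μM) for 5 min, then compound. BRET (535/475 nm) was read 5 min later, forskolin-only background subtracted, and expressed as % of each receptor's maximum. Triplicates; 3–6 experiments for EC50/Emax.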

[4] = target: KOR (OPRK1) (Homo sapiens, UniProt P41145); test: cAMP BRET; assay type: cell-based; conditions: HEK-293 cells, up to a concentration of 1 mM
How it was run: as §1

[5] = target: delta-opioid receptor (DOR; OPRD1) (Homo sapiens, UniProt P41143); test: cAMP BRET; assay type: cell-based; conditions: HEK-293 cells, up to a concentration of 1 mM
How it was run: as §1

[6] = target: Neurokinin receptor (NK1) (Homo sapiens, UniProt P25103); test: Receptor and enzyme competitive screen; assay type: binding; conditions: 10 μM
How it was run: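 In an outsourced panel, membranes from stable cell lines expressing each receptor or enzyme were incubated with the target's radioligand, with or without test compound at 100 nM or 10 μM. A reference compound ran concurrently, and a specific agonist or antagonist defined nonspecific binding. Bound ligand was collected by vacuum filtration through presoaked glass-fibre filters, washed with ice-cold buffer and counted by scintillation.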

[7] = target: NK1R (Rattus norvegicus, UniProt P14600); test: [^3H]-Substance P binding, rat whole brain membrane homogenates
[8] = target: mGluR6 (Homo sapiens, UniProt O15303); test: mGluR functional assay; assay type: biochemical
[9] = target: T1, HCN1 channel (Homo sapiens, UniProt O60741); test: HCN1 channel functional interaction; assay type: biochemical
T1 sequence (O60741 1-890): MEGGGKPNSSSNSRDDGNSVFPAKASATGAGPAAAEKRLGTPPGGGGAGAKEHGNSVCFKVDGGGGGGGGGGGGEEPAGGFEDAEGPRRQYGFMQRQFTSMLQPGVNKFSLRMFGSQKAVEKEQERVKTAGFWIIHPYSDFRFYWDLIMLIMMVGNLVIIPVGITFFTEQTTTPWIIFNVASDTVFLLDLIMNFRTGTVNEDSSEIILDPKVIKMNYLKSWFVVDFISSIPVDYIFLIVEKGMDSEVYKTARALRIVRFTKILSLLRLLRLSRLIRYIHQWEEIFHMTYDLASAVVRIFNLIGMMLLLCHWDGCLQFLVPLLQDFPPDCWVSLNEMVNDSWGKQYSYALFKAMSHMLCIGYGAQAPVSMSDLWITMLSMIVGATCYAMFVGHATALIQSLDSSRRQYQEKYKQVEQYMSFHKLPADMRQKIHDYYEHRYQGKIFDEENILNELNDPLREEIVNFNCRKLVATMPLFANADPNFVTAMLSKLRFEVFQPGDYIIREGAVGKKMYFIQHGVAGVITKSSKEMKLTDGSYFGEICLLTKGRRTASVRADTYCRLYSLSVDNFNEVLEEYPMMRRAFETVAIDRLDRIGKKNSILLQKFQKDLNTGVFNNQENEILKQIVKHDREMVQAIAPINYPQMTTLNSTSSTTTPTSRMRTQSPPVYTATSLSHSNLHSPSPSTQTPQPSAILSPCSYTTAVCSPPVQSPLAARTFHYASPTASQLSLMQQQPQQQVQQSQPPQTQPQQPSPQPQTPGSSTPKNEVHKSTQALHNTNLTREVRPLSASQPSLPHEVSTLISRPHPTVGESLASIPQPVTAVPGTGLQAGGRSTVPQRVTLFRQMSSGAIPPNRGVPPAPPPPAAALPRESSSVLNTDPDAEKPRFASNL

[10] = target: sigma-1 receptors (Rattus norvegicus, UniProt Q9R0C9); test: [^3H]-pentazocine competition binding, rat brain membranes
[11] = tested on: cDNA libraries derived from human adult brain, human lung cancer cells, and human placenta; test: Yeast 3-hybrid screen, human cDNA libraries; conditions: lung cancer cell and placenta libraries
[12] = tested on: >30,000 proteins; test: Collective screening and target deconvolution; assay type: binding
[13] = target: tropomyosin receptor kinase B (TrkB) (Homo sapiens, UniProt Q16620); test: Screening and target deconvolution experiments; assay type: binding
[14] = target: estrogen receptor alpha (ERα) (Homo sapiens, UniProt P03372); test: Screening and target deconvolution experiments; assay type: binding
[15] = tested on: mice; test: Forced swimming test; assay type: in vivo, mouse; conditions: 24 hours after
How it was run: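 Male CD-1 mice (35–40 g, n = 8/condition) received a single IP dose of test compound (1, 3 or 10 mg/kg) or saline 24 h before a 6-min swim under 800 lux. Cylinders were 30 cm high × 20 cm diameter, holding 15 cm of water at 23 ± 1°C. A blinded observer scored immobility from video over the last 4 min.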

[16] = tested on: mice; test: Open-field locomotor activity; assay type: in vivo, mouse; conditions: male mice; single 10, 30, 65 mg/kg IP
[17] = tested on: rats; test: Intravenous self-administration; assay type: in vivo, rat
How it was run: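 Male rats had jugular catheters placed under isoflurane and recovered 6–8 days. They were food-restricted (18–20 g/day) on a reverse 12-h cycle. For training (n = 14), rats self-administered test compound at 0.5 mg/kg/infusion IV, FR1 with 20-s timeout, for 16 days. For dose-response (n = 8/condition), unit doses of 0.125, 0.25, 0.5 or 1.0 mg/kg/infusion were given in randomized sequence, 1 h/day for 8 days. Read-out was infusions earned.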

[18] = tested on: rats; test: Heroin self-administration and substitution; assay type: in vivo, rat; conditions: 0.5 mg/kg/inf IV
[19] = after administration of antidepressant-like doses; cited from earlier work
[20] = tested on: opioid receptors; conditions: cited from earlier work

SMILES: N[C@@]1(c2ccccc2Cl)CCC[C@@H](O)C1=O [(2R,6R)-HNK, (2R,6R)-hydroxynorketamine]
- displacement of [^3H]MK-801 (NMDAR binding) ([1]; concentrations up to 100 μM): no displacement
- displacement of [^3H]MK801 binding ([1]; rat brain membranes): failed to displace
- binding to opioid receptors (KOR) ([2]; concentrations up to 100 μM): does not bind
- KOR binding, displacement of [^3H]U69,593 ([2]; rat brain membranes): failed to displace
- cAMP response (inhibition of cAMP accumulation) [3]: did not induce any cAMP response
- cAMP response (inhibition of cAMP accumulation) [4]: did not induce any cAMP response
- cAMP response (inhibition of cAMP accumulation) [5]: did not induce any cAMP response
- binding of Substance P to NK1 in screen [6]: increases binding of Substance P
- [^3H]-Substance P binding [7]: did not alter
- effect in functional assay at mGluR6 [8]: no effects
- interaction with the HCN1 channel [9]: neither (2R,6R)-HNK nor ketamine interacted
- binding to sigma receptors ([^3H]-pentazocine) [10]: did not bind
- high-confidence (2R,6R)-HNK-protein interactions [11]: did not identify any positive high-confidence (2R,6R)-HNK-protein interactions
- direct protein interactions, all screens together [12]: failed to identify any (2R,6R)-HNK-protein interactions
- interaction with TrkB [13]: failed to interact
- interaction with ERα [14]: failed to interact
- immobility time in forced swimming test, difference from vehicle ([15]; 1 mg/kg IP): but not 1 mg/kg
- immobility time in forced swimming test ([15]; 3 or 10 mg/kg IP, single administration): reduced immobility time
- locomotor activity, acute [16]: did not alter locomotor activity
- self-administration training ([17]; male rats, 0.5 mg/kg/inf IV, FR1, 20-s timeout, 16 days): not a reliable reinforcer
- self-administration dose-response ([17]; rats, unit doses 0.125, 0.25, or 1 mg/kg/inf): did not respond
- pressing on first session after heroin substitution [18]: pressed significantly more
- self-administration on successive sessions after heroin substitution [18]: rapid extinction of self-administration
- concentration achieved in the brain [19]: ~ 10 μM
- functional properties at opioid receptors [20]: inverse agonist properties
